SENP7 inh = SENP7 protease inhibitors, primary screen, biochemical, luminescence, uHTS; Sentrin-specific protease 7 (Homo sapiens), Q9BQF6; recombinant SENP7, Z-RLRGG-aminoluciferin luminescence, 40 min; inhibition, % at 5 µM; hit rate 1.5% among 330,000; AID 434973, 2010;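 active means inhibition above about 50% at the single test dose, limit read from the data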;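 further: plate controls were DMSO with enzyme for no effect and no enzyme buffer wells for full effect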
CendR NRP1 mod = modulators of CendR peptide binding to NRP-1, primary screen, biochemical, fluorescence polarization, uHTS; FAM-RPARPAR peptide binding to NRP-1; AID 602438, 2012; inhibition, % at 25 µM; Neuropilin-1 (Homo sapiens), O14786; hit rate 0.85% among 360,000;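 active means inhibition or corrected inhibition above about 18%, plus a signal ratio from 0.5 to 1.5, limit read from the data, passing the limit was not always enough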
SENP8 block-1 = SENP8 protease inhibitors, primary screen, biochemical, luminescence. Sentrin-specific protease 8 (Homo sapiens), Q96LD8. purified SENP8, Z-RLRGG-aminoluciferin cleavage. inhibition, % at 10 µM. hit rate 1.2% among 330,000. AID 2540, 2010; in the data active means inhibition above about 50%
Target sequence (Q96LD8 whole entry, looked up): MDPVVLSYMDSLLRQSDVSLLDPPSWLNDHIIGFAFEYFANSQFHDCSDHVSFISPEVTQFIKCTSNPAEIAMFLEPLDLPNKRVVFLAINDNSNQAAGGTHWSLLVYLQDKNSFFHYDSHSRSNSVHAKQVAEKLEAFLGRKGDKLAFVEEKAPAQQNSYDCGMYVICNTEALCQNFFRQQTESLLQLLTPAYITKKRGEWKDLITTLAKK
SENP1 inh = human SENP1 catalytic domain inhibitors, primary screen, biochemical, FRET, uHTS | recombinant SENP1 catalytic domain, CyPet-SUMO1-YPet FRET cleavage | AID 624204, 2012 | Sentrin-specific protease 1 (Homo sapiens), Q9P0U3 | inhibition, % at 10 µM | hit rate 0.21% among 360,000;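 active means inhibition at least 30% at 10 µM, raw YFP signal under a set limit, fluorescence ratio 0.5 to 1.5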;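 further: 0% = enzyme with DMSO and 100% = no enzyme wells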
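Assay system – human recombinant His6-tagged SENP1 catalytic domain enzyme · Input – SENP1 enzyme, 20 pM final · Buffer or medium – Tris pH 8 buffer plus EDTA, NaCl, BME, BSA, NP40, catalase · Schedule – 50 min reaction at room temperature · Technique – FRET read of cyan and yellow fluorescence · Control set – no-enzyme wells low, DMSO-plus-enzyme wells high control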
SENP6 inh = SENP6 protease inhibitors, primary screen, biochemical, luminescence, uHTS. Sentrin-specific protease 6 (Homo sapiens), Q9GZR1. inhibition, % at 10 µM. hit rate 1.8% among 330,000. AID 2599, 2010. Recombinant SENP6 catalytic domain, aminoluciferin luminescence;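 active means inhibition above about 50% at the single tested dose, limit read from the data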;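 further: plate controls were DMSO wells with enzyme for no effect and DMSO wells lacking enzyme for full effect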
SENP8 block-2 = human SENP8 protease inhibitors, primary screen, biochemical, fluorescence, Nedd8 protein substrate, uHTS; inhibition, % at 20 µM; hit rate 0.64% among 360,000; recombinant SENP8; in the data active means inhibition mostly above about 40%, no sharp cut-off; inactive means mostly below about 27%
SENP8 confirm = SENP8 protease inhibitors, retest, confirmation, biochemical, luminescence, single concentration | shares compounds with SENP7 inh | Recombinant SENP8, Z-RLRGG-aminoluciferin luminescence, 60 min | inhibition, % at 12.5 µM | hit rate 40% among 6,200;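 active means mean inhibition across replicates above about 50%, limit read from the data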
SENP6 conf = SENP6 protease inhibitors, confirmation, biochemical, luminescence, single concentration; shares compounds with SENP7 inh; recombinant SENP6, Z-RLRGG-aminoluciferin luminescence; inhibition, % at 12.5 µM; hit rate 58% among 6,200
SENP7 conf = SENP7 protease inhibitors, retest, confirmation, biochemical, luminescence, single concentration. shares compounds with SENP7 inh. recombinant SENP7, Z-RLRGG-aminoluciferin luminescence, 40 min. inhibition, % at 12.5 µM. hit rate 69% among 6,200. AID 488917, 2010
Casp3 SENP sel = caspase-3 protease inhibitors, confirmation, selectivity assay for SENP inhibitor project, biochemical, single concentration | shares compounds with SENP7 inh | purified caspase-3, Z-DEVD-aminoluciferin luminescence, 60 min | inhibition, % at 12.5 µM | hit rate 60% among 6,200 | AID 488918, 2010;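 active means mean inhibition above about 50%, limit read from the data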;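 further: plate controls were enzyme with DMSO for no effect and wells without caspase-3 for full effect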
Target sequence (P42574 28-227 limits assumed): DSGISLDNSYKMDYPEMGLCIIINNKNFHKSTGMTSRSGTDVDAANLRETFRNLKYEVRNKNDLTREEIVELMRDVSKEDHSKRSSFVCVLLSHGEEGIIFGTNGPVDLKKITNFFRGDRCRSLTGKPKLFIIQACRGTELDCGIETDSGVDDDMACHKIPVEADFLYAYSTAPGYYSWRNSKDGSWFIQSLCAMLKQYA
SENP luc ctr = counter-screen for SENP inhibitors: luminescence interference | shares compounds with SENP7 inh | Pre-incubated SENP8/Z-RLRGG-aminoluciferin, luciferase luminescence interference | inhibition, % at 12.5 µM | hit rate 39% among 6,200 | AID 488919;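 active means mean inhibition above about 50% when retested at one dose, limit read from the data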;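 further: plate controls were DMSO wells with completed reaction for no effect and substrate without enzyme for full effect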
Active calls of the source: *. Most compounds without a hit are left out; they make up all but 3.3% or so of the library.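 How the source made its calls, unless noted: active means mean inhibition above about 50% in the one-dose retest (limit read from the data); inactive means the rest.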

Results for O=C1C(=C2SCCCS2)CC/C1=C\c1ccc(F)cc1 ?
SENP7 inh: 99*; CendR NRP1 mod: -3; SENP8 block-1: 96*; SENP1 inh: -8; SENP6 inh: 95*; SENP8 block-2: 22; SENP8 confirm: 47; SENP6 conf: 68*; SENP7 conf: 63*; Casp3 SENP sel: 84*; SENP luc ctr: 12

Results for Cc1cccc(C(=O)Nc2scc(-c3ccc(Br)cc3)c2C(=O)O)c1 ?
SENP7 inh: 7; CendR NRP1 mod: -33; SENP8 block-1: 72*; SENP1 inh: 0; SENP6 inh: 39; SENP8 block-2: -28; SENP8 confirm: 21; SENP6 conf: 54*; SENP7 conf: 28; Casp3 SENP sel: 24; SENP luc ctr: 10

What do the screens show for `CCOc1ccc(Br)cc1C(=O)N/N=C/c1c[nH]c2ccccc12`?
SENP7 inh: -5; CendR NRP1 mod: -1; SENP8 block-1: 1; SENP1 inh: -2; SENP6 inh: 58*; SENP8 block-2: -96; SENP8 confirm: -6; SENP6 conf: -5; SENP7 conf: -10; Casp3 SENP sel: -7; SENP luc ctr: -5

Results for COc1cccc(CNc2cccc3cccnc23)c1O ?
SENP7 inh: 66*; CendR NRP1 mod: -3; SENP8 block-1: 80*; SENP1 inh: -10; SENP6 inh: 79*; SENP8 block-2: 33; SENP8 confirm: -6; SENP6 conf: 11; SENP7 conf: 16; Casp3 SENP sel: 2; SENP luc ctr: 14

What do the screens show for `Cc1ccccc1C(=O)O/N=C(\N)c1ccncc1`?
SENP7 inh: 65*; CendR NRP1 mod: 9; SENP8 block-1: 30; SENP1 inh: 1; SENP6 inh: 62*; SENP8 block-2: 5; SENP8 confirm: 42; SENP6 conf: 41; SENP7 conf: 79*; Casp3 SENP sel: 81*; SENP luc ctr: 55*

Results for COc1ccc2c(c1)CC/C2=N\OC(=O)c1cccc(C)c1 ?
SENP7 inh: 84*; CendR NRP1 mod: 4; SENP8 block-1: 72*; SENP1 inh: 0; SENP6 inh: 86*; SENP8 block-2: -7; SENP8 confirm: -3; SENP6 conf: 6; SENP7 conf: 6; Casp3 SENP sel: 9; SENP luc ctr: 8

What do the screens show for `Cc1ccc(-c2nc3ccc([N+](=O)[O-])cc3[nH]2)cc1`?
SENP7 inh: 73*; CendR NRP1 mod: 8; SENP8 block-1: 66*; SENP1 inh: 1; SENP6 inh: 76*; SENP8 block-2: -2; SENP8 confirm: 11; SENP6 conf: 77*; SENP7 conf: 96*; Casp3 SENP sel: 64*; SENP luc ctr: 50

Results for CCCCN1C(=O)Cc2c1nc(N)c1c(N)nc(N(CCC)CCC)c(C#N)c21 ?
CendR NRP1 mod: -11; SENP1 inh: -52; SENP8 block-2: -327
